Results as given in ChEMBL document CHEMBL2321678, “Incorporation of non-natural amino acids improves cell permeability and potency of specific inhibitors of proteasome trypsin-like sites” (J Med Chem, 2013).
Activity calls are given as the source filed them. The calls are words filed in the database; no cut-off is given here.

Assays:
[1] = test system: RPMI-8226; assay: Sensitization of human RPMI8226 cells to Carfilzomib assessed as cell viability at 27 uM after 47 hrs; format: functional, cell-based
[2] = test system: RPMI-8226; assay: Cytotoxicity against human RPMI8226 cells; format: functional, cell-based
In short: (§1)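 RPMI-8226 grown in RPMI-1640 with 10% FBS, penicillin, streptomycin and plasmocin, 5% CO2. For sensitization, cells exposed to bortezomib for 1 h, then 47 h with the trypsin-site inhibitor (1 µM). Viability by Alamar Blue dye conversion; mean ± SEM of three biological replicates.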

[3] = test system: Saccharomyces cerevisiae; assay: Inhibition of caspase-like activity of yeast 20s proteasome beta 1 subunit assessed as hydrolysis of […] fluorogenic substrate at 200 uM after 15 mins by fluorescence spectrophotometry
In short: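 Yeast 20S core particle (0.10 nM) preincubated 15 min with inhibitor, which stays present during the assay. Substrate ZLLE-amc for caspase-like sites, 250 µM, in 20 mM Tris, 0.01% SDS, pH 7.5. Hydrolysis monitored for 1 h at room temperature (ex 360/em 460 nm).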

[4] = test system: RPMI-8226; assay: Sensitization of human RPMI8226 cells to Bortezomib assessed as cell viability at 1 uM after 47 hrs; format: functional, cell-based; in short: as §1
[5] = test system: RPMI-8226; assay: Sensitization of human RPMI8226 cells to Carfilzomib assessed as cell viability at 1 uM after 47 hrs; format: functional, cell-based
[6] = test system: NCI-H929; assay: Partial inhibition of cathepsin in human NCI-H929 cells assessed as hydrolysis of Z-FR-amc fluorogenic substrate after 6 hrs; format: cell-based
In short: (§2)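 NCI-H929 cells treated 6 h, washed and permeabilized on ice with 0.05% digitonin in Tris pH 7.5 sucrose buffer. Cytosol removed by centrifugation, then the pellet lysed in Bis-Tris pH 5.5/CHAPS buffer. Protein-normalized extract added to 40 µM Z-FR-amc in phosphate pH 6.0, EDTA, DTT. Fluorescence read continuously for 30 min; rate from slopes.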

[7] = Inhibition of trypsin-like activity of rabbit 26s proteasome beta 2 subunit assessed as hydrolysis of Ac-RLR-amc fluorogenic substrate preincubated for 30 mins followed by substrate addition measured for 30 mins by fluorescence plate reader analysis; set-up: species or system Oryctolagus cuniculus
In short: (§3)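 Purified rabbit-muscle 26S proteasome (final 3 µg/mL) preincubated 30 min with a range of inhibitor concentrations. Slopes expressed as % of mock; IC50 by four-parameter least-squares fit.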

[8] = Inhibition of chymotrypsin-like activity of rabbit 26s proteasome beta 5 subunit assessed as hydrolysis of Suc-LLVY-amc fluorogenic substrate preincubated for 30 mins followed by substrate addition measured for 30 mins by fluorescence plate reader analysis; set-up: species or system Oryctolagus cuniculus; in short: as §3
[9] = target: T1, Proteasome Macropain subunit MB1 (Homo sapiens, UniProt P28074); assay: Inhibition of chymotrypsin-like activity of proteasome beta 5 subunit in HEK-293T cell lysates using BODIPY-BODIPY-TMR-epoxomicin as probe after 1 hr by SDS-PAGE analysis
T1 sequence (P28074 whole entry): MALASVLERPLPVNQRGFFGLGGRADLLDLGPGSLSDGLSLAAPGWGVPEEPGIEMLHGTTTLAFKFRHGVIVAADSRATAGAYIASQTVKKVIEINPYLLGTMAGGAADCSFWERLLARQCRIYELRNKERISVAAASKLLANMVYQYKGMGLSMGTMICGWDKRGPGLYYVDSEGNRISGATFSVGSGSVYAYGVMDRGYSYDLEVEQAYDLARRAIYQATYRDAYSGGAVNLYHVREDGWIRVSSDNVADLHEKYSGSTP
In short: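 Then 1 h at 37 °C with BODIPY-TMR-Ahx3L3-vs or BODIPY-TMR-epoxomicin (0.5 µM). Three independent experiments; IC50 fitted.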

[10] = species on record: Homo sapiens; assay: Selectivity ratio of IC50 for chymotrypsin-like activity of human proteasome beta 5 subunit to IC50 for trypsin-like activity of human proteasome beta 2 subunit
[11] = Inhibition of caspase-like activity of rabbit 26s proteasome beta 1 subunit assessed as hydrolysis of Acn-LPnLD-amc fluorogenic substrate preincubated for 30 mins followed by substrate addition measured for 30 mins by fluorescence plate reader analysis; set-up: species or system Oryctolagus cuniculus; in short: as §3
[12] = species on record: Oryctolagus cuniculus; assay: Selectivity ratio of IC50 for chymotrypsin-like activity of rabbit 26s proteasome beta 5 subunit to IC50 for trypsin-like activity of rabbit 26s proteasome beta 2 subunit
In short: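 Purified rabbit-muscle 26S proteasome (final 3 µg/mL) preincubated 30 min with a range of inhibitor concentrations. […] Amc release read continuously for 30 min (ex 380/em 460 nm). Slopes expressed as % of mock; IC50 by four-parameter least-squares fit.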

[13] = test system: RPMI-8226; assay: Potentiation of NC-022-induced sensitization of human RPMI8226 cells to Carfilzomib assessed as cell viability at 10 uM after 48 hrs; format: functional, cell-based
[14] = test system: RPMI-8226; assay: Sensitization of human RPMI8226 cells to Carfilzomib assessed as cell viability at 10 uM after 48 hrs; format: functional, cell-based
[15] = Inhibition of chymotrypsin-like activity of yeast 20s proteasome beta 5 subunit assessed as hydrolysis of Suc-LLVY-amc fluorogenic substrate after 15 mins by fluorescence spectrophotometry; set-up: species or system Saccharomyces cerevisiae
[16] = test system: NCI-H929; assay: Inhibition of cathepsin in human NCI-H929 cells assessed as hydrolysis of Z-FR-amc fluorogenic substrate after 6 hrs; format: cell-based; in short: as §2

| SMILES | IC50 [7] | IC50 [8] | IC50 [9] | Ratio IC50 [10] | IC50 [11] | Ratio IC50 [12] | further results |
| --- | --- | --- | --- | --- | --- | --- | --- |
| CC(C)C[C@H](NC(=O)[C@H](Cc1ccccc1)N=[N+]=[N-])C(=O)N[C@@H](CC(C)C)C(=O)N[C@H](/C=C/S(C)(=O)=O)Cc1ccc(CN)cc1 | – | – | – | – | – | – | Activity [1]: Active; Activity [2]: inactive; inhibition [3]: inactive; Activity [4]: Active; Activity [5]: Active; inhibition [6]: Active |
| CC(C)C[C@@H](/C=C/S(C)(=O)=O)NC(=O)[C@H](CC(C)C)NC(=O)[C@H](Cc1ccc(N)cc1)NC(=O)[C@H](Cc1ccccc1)N=[N+]=[N-] | 24000 nM | < 4 nM | 93 nM | 0.034 | > 30000 nM | – | – |
| CC(=O)N[C@@H](CCCNC(=N)N)C(=O)N[C@@H](CC(C)C)C(=O)N[C@@H](CCCNC(=N)N)C(=O)[C@@]1(C)CO1 | 80 nM | > 30000 nM | – | – | > 30000 nM | – | – |
| CC(C)C[C@H](NC(=O)[C@H](Cc1ccc(CN)cc1)NC(=O)[C@H](Cc1ccccc1)N=[N+]=[N-])C(=O)N[C@H](/C=C/S(C)(=O)=O)Cc1ccncc1 | 45 nM | 410 nM | 2400 nM | 6.5 | > 30000 nM | 9.1 | – |
| CCOC(=O)[C@H]1O[C@@H]1C(=O)N[C@@H](CC(C)C)C(=O)NCCC(C)C | – | – | – | – | – | – | Activity [13]: inactive; Activity [14]: inactive |
| Cc1c(O)cccc1C(=O)N[C@H](C(=O)N[C@@H](CO)C(=O)N[C@H](/C=C/S(C)(=O)=O)Cc1ccc(N)cc1)C(C)C | > 30000 nM | 200 nM | – | – | > 30000 nM | < 0.0067 | – |
| Cc1c(O)cccc1C(=O)N[C@H](C(=O)N[C@@H](CO)C(=O)N[C@H](/C=C/S(C)(=O)=O)Cc1ccc(CN)cc1)C(C)C | – | – | – | – | 21000 nM | – | IC50 [15]: 19300 nM; inhibition [16]: inactive |
| CC(C)C[C@H](NC(=O)[C@H](Cc1ccccc1)N=[N+]=[N-])C(=O)N[C@@H](CC(C)C)C(=O)N[C@H](/C=C/S(C)(=O)=O)Cc1ccc(N)cc1 | 110 nM | 40 nM | 1100 nM | 0.73 | 23000 nM | 0.36 | – |
| CC(C)C[C@@H](/C=C/S(C)(=O)=O)NC(=O)[C@H](CC(C)C)NC(=O)[C@H](Cc1ccc(CN)cc1)NC(=O)[C@H](Cc1ccccc1)N=[N+]=[N-] | 180 nM | 10 nM | 480 nM | 2.5 | – | 0.057 | – |
| CC(C)C[C@H](NC(=O)[C@H](Cc1ccc(CN)cc1)NC(=O)[C@H](Cc1ccccc1)N=[N+]=[N-])C(=O)N[C@H](/C=C/S(C)(=O)=O)Cc1ccc(CN)cc1 | 6.6 nM | 8900 nM | – | – | – | – | inhibition [16]: Active |
| CC(C)C[C@@H](/C=C/S(C)(=O)=O)NC(=O)[C@H](CC(C)C)NC(=O)[C@H](Cc1ccncc1)NC(=O)[C@H](Cc1ccccc1)N=[N+]=[N-] | 24000 nM | 5 nM | 160 nM | 0.029 | > 30000 nM | 0.00021 | – |
| CC(C)C[C@H](NC(=O)[C@H](Cc1ccc(N)cc1)NC(=O)[C@H](Cc1ccccc1)N=[N+]=[N-])C(=O)N[C@H](/C=C/S(C)(=O)=O)Cc1ccc(CN)cc1 | 30 nM | 3400 nM | – | – | 30000 nM | – | inhibition [6]: Active |
